Assay results reported in ChEMBL document CHEMBL4480420, “Specificity of extended O-aryloxycarbonyl hydroxamates as inhibitors of a class C β-lactamase” (Bioorg Med Chem, 2019).

How the values were obtained:
[1] = molecular target: Beta-lactamase (Enterobacter cloacae) (UniProt P05364); experiment: Irreversible inhibition of Enterobacter cloacae P99 beta-lactamase assessed as ratio of K2/K3 using cephalothin as substrate by spectrophotometric analysis
Method in brief: (§1)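 Reactions ran at 25 °C in 20 mM MOPS, pH 7.5, with 0.1% BSA. Time courses: aliquots taken into 300 µM cephalothin, initial rates read at 270 nm. Titrations: 150 nM enzyme with 0–2.0 µM inhibitor, run to completion. Both datasets were fitted together to an acylation/partition scheme, k2 fixed at 100 s⁻¹. k_i = k1/(1 + k2/k3).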

[2] = molecular target: Beta-lactamase (Enterobacter cloacae) (UniProt P05364); experiment: Irreversible inhibition of Enterobacter cloacae P99 beta-lactamase assessed as second-order rate constant for enzyme-inhibitor complex using cephalothin as substrate by spectrophotometric analysis; method in brief: as §1
[3] = molecular target: Beta-lactamase (Enterobacter cloacae, UniProt P05364); experiment: Irreversible inhibition of Enterobacter cloacae P99 beta-lactamase using cephalothin as substrate by spectrophotometric analysis
Method in brief: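 P99 class C β-lactamase (stock concentration by A280, ε 7.1 x 10⁴ M⁻¹cm⁻¹) incubated with inhibitor in 20 mM MOPS pH 7.5, 0.1% BSA, 25 °C. Aliquots diluted 1:50 into 300 μM cephalothin; initial rates followed at 270 nm over time. Titration: 150 nM enzyme with 0–2.0 μM inhibitor to end-point. Time-course and titration data fitted jointly to Scheme 2, k2 fixed at 100 s⁻¹, giving k1, k2/k3 and k_i.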

[4] = molecular target: Beta-lactamase (Enterobacter cloacae) (UniProt P05364); experiment: Binding affinity to Enterobacter cloacae P99 beta-lactamase assessed as increase in molecular weight of enzyme-compound complex by mass-spectra analysis (reference value: 39192 Da)
Method in brief: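 P99 enzyme was analysed by electrospray MS before and after inactivation. Protein was precipitated with trichloroacetic acid, then the precipitate was washed and dried before analysis.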

Sequence of Beta-lactamase (Enterobacter cloacae) (P05364 21-381 limits assumed): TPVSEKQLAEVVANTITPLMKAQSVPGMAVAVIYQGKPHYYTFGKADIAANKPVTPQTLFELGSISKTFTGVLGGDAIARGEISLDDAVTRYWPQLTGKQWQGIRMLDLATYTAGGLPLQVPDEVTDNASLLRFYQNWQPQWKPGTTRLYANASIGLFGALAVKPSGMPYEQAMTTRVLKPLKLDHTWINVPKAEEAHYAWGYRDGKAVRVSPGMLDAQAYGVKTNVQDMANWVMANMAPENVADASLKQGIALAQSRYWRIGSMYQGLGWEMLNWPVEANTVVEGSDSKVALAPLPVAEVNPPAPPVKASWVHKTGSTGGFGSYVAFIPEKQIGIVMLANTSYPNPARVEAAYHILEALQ
Sequence of Beta-lactamase (P05364 whole entry): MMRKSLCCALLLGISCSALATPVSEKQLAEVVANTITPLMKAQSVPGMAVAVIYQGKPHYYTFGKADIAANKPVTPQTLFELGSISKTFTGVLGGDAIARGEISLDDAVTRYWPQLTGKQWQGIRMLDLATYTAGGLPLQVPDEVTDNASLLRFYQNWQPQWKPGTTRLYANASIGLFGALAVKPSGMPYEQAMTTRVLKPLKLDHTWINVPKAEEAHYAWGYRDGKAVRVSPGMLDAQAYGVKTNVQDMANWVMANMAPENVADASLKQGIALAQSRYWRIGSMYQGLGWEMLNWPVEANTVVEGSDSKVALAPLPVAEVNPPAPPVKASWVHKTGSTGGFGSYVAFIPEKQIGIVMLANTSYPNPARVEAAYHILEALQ

| SMILES | Ratio [1] | K [2] | second-order inactivation rate constant (k_i) [3] | Activity [4] | second-order inactivation rate constant (k i) [3] |
| --- | --- | --- | --- | --- | --- |
| O=C(NOC(=O)Oc1ccccc1)OCc1ccccc1 | 2 | 6.1 ×10³ /M/s | 2 ×10³ /M/s | – | – |
| O=C(NOC(=O)Oc1ccccc1)OCCc1ccccc1 | 25 | 3.7 ×10⁴ /M/s | 1.4 ×10³ /M/s | 26 Da | – |
| N[C@H](CCCOC(=O)NOC(=O)Oc1ccccc1)C(=O)O | 1.25 | 3.5 ×10⁴ /M/s | 1.6 ×10⁴ /M/s | – | – |
| O=C(O)CCCCOC(=O)NOC(=O)Oc1ccccc1 | 2.3 | 2.8 ×10⁴ /M/s | 8.5 ×10³ /M/s | 26 Da | – |
| CCCCOC(=O)NOC(=O)Oc1ccccc1 | 2.4 | 3.6 ×10³ /M/s | 1.1 ×10³ /M/s | 185 Da | – |
| N[C@H](Cc1ccc(OC(=O)NOC(=O)Oc2ccccc2)cc1)C(=O)O | < 1 | 360 M⁻¹ s⁻¹ | – | 26 Da | 180 to 360 M⁻¹ s⁻¹ |
